Data reported in ChEMBL document CHEMBL3351774, “Inhibitory activities of propolis and its promising component, caffeic acid phenethyl ester, against amyloidogenesis of human transthyretin” (J Med Chem, 2014).
The source made the active and inactive calls. The calls are words filed in the database; no cut-off is given here.

Key:
Transthyretin [1] = target: Transthyretin (Homo sapiens, UniProt P02766, V50M); test: (§1) Inhibition of TTR V30M mutant (unknown origin) expressed in Escherichia coli assessed as inhibition of amyloid fibril formation by fluorescence assay
Procedure, shortened: (§2)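 Compounds were tested at 2.5−80 μM with at least four concentrations. EC50 came from a four-parameter logistic least-squares fit. Standard deviations and p values were taken from triplicate experiments.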

[2] = test system: Transthyretin (Homo sapiens), P02766 [V50M]; test: Competitive binding to TTR V30M mutant (unknown origin) expressed in Escherichia coli at 1 to 80 uM by fluorescence assay
Procedure, shortened: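 Thioflavin T competition check: preformed V30M fibrils (10 μM V30M with 66.8 μM thioflavin T, 37 °C, 72 h) were mixed with compounds at 0−80 μM final, with 20 μM thioflavin T and 200 mM Tris-HCl pH 8.0 final. Emission 460−700 nm was recorded with excitation at 440 nm.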

[3] = test system: Transthyretin (Homo sapiens), P02766 [V50M]; test: Inhibition of TTR V30M mutant (unknown origin) expressed in Escherichia coli assessed as inhibition of amyloid fibril formation at 20 uM by fluorescence assay
Procedure, shortened: as §2, with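 “Acid-mediated aggregation of 10 μM Ni-NTA-purified V30M, read by thioflavin T fluorescence at 484 nm (excitation 440 nm). Compounds” for “Compounds”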

[4] = test system: Transthyretin (Homo sapiens), P02766 [V50M]; test: Displacement of ANS from TTR V30M mutant (unknown origin) expressed in Escherichia coli at 1 to 50 uM after 5 mins by fluorescence assay
Procedure, shortened: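 ANS displacement on 2 μM Ni-NTA-purified V30M in 50 mM Tris-HCl pH 7.4, 150 mM NaCl at 298 K. ANS and compound were added in sequence, stirred and equilibrated 5 min. Dilution stayed below 0.4%. Emission 400−540 nm was read with excitation at 280 nm.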

[5] = test system: Transthyretin (Homo sapiens), P02766 [V50M]; test: Inhibition of acid-mediated dissociation of TTR V30M mutant (unknown origin) expressed in Escherichia coli after 30 mins by SDS-PAGE
Procedure, shortened: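 V30M in 20 mM Tris-Cl pH 8.0, 150 mM NaCl was preincubated with compound (ethanol stock) for 30 min at room temperature. Four volumes of 0.1 M sodium acetate pH 4.5 were then added, and the sample was held at 310 K for 8 days (7.3 μM protein; compound 7.3 or 36.5 μM final). Glutaraldehyde cross-linking ran 5 min and was stopped with borohydride. Bands were resolved by 15% SDS-PAGE and silver-stained.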

[6] = test system: Transthyretin (Homo sapiens), P02766 [V50M]; test: Inhibition of TTR V30M mutant (unknown origin) expressed in Escherichia coli assessed as inhibition of amyloid fibril formation at 5 uM by fluorescence assay
Procedure, shortened: as §2, with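 “Acid-mediated aggregation of 10 μM Ni-NTA-purified V30M, read by thioflavin T fluorescence at 484 nm (excitation 440 nm). Compounds” for “Compounds”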

[7] = test system: Transthyretin (Homo sapiens), P02766 [V50M]; test: Inhibition of TTR V30M mutant (unknown origin) expressed in Escherichia coli assessed as inhibition of amyloid fibril formation at 10 uM by fluorescence assay
Procedure, shortened: as §2, with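 “Acid-mediated aggregation of 10 μM Ni-NTA-purified V30M, read by thioflavin T fluorescence at 484 nm (excitation 440 nm). Compounds” for “Compounds”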

[8] = test system: Transthyretin (Homo sapiens), P02766 [V50M]; test: Inhibition of TTR V30M mutant (unknown origin) expressed in Escherichia coli assessed as inhibition of amyloid fibril formation at 40 uM by fluorescence assay
Procedure, shortened: as §2, with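 “Acid-mediated aggregation of 10 μM Ni-NTA-purified V30M, read by thioflavin T fluorescence at 484 nm (excitation 440 nm). Compounds” for “Compounds”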

[9] = test system: Transthyretin (Homo sapiens), P02766 [V50M]; test: Inhibition of TTR V30M mutant (unknown origin) expressed in Escherichia coli assessed as inhibition of amyloid fibril formation at 80 uM by fluorescence assay
Procedure, shortened: as §2, with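 “Acid-mediated aggregation of 10 μM Ni-NTA-purified V30M, read by thioflavin T fluorescence at 484 nm (excitation 440 nm). Compounds” for “Compounds”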

[10] = test system: Transthyretin (Homo sapiens), P02766 [V50M]; test: as §1; procedure, shortened: as §2
Transthyretin [11] = target: Transthyretin (Homo sapiens, UniProt P02766, L75P); test: Inhibition of TTR L55P mutant (unknown origin) expressed in Escherichia coli assessed as inhibition of amyloid fibril formation by fluorescence assay
Transthyretin [12] = target: Transthyretin (Homo sapiens, UniProt P02766, I104T); test: Inhibition of TTR I84T mutant (unknown origin) expressed in Escherichia coli assessed as inhibition of amyloid fibril formation by fluorescence assay

Row | Compound | EC50 (Transthyretin [1]; read-out: EC50) [µM] | Activity [2] | inhibition [3] [%] | other results
1 | COc1ccc(/C=C/C(=O)OCCc2ccccc2)cc1O | 11 | inactive |  | 
2 | COc1ccc(/C=C/C(=O)OCCc2ccccc2)cc1OC | 58 | inactive |  | 
3 | COc1cc(/C=C/C(=O)OCCc2ccccc2)ccc1O | 7.9 | inactive | < 20 | Activity [4]: Active; inhibition [5]: Dose-dependent effect
4 | COc1ccc(CC(C)C(C)Cc2ccc(OC)c(OC)c2)cc1OC (stereo not drawn) |  |  | < 20 | EC50 (Transthyretin [1]): Not Active
5 | CCCCCCCCOC(=O)/C=C/c1ccc(O)c(O)c1 |  |  | 47 | inhibition [6]: 27%; inhibition [7]: 44%; inhibition [8]: 49%; inhibition [9]: 53%
6 | COc1cc(CNC(=O)CCCC/C=C/C(C)C)ccc1O |  |  | < 20 | 
7 | COc1cc(C[C@H]2COC(=O)[C@@H]2Cc2ccc(O)c(OC)c2)ccc1O |  |  | < 12 | 
8 | O=C(/C=C/c1ccc(O)c(O)c1)O[C@@H]1C[C@](O)(C(=O)O)C[C@@H](O)[C@H]1O |  |  |  | inhibition [10]: inactive
9 | O=C(/C=C/c1ccccc1)OCCc1ccccc1 |  |  |  | inhibition [10]: inactive
10 | O=C(O)c1cc(-c2ccc(F)cc2F)ccc1O |  |  | < 20 | 
11 | O=C1OC[C@H](Cc2cccc(O)c2)[C@H]1Cc1cccc(O)c1 |  |  | < 20 | 
12 | OC[C@H](Cc1cccc(O)c1)[C@H](CO)Cc1cccc(O)c1 |  |  | < 20 | 
13 | c1cc2c(cc1[C@H]1OC[C@H]3[C@@H]1CO[C@@H]3c1ccc3c(c1)OCO3)OCO2 |  |  | < 20 | 
14 | O=C(/C=C/c1ccc(O)c(O)c1)OCc1ccccc1 [BENZYL CAFFEATE] | 16 | Active |  | 
15 | O=C(/C=C/c1ccc(O)c(O)c1)OCCc1ccccc1 [CAFFEIC ACID PHENETHYL ESTER] | 8.6 | inactive | < 20 | Activity [4]: Active
16 | O=C(O)/C=C/c1ccc(O)c(O)c1 [CAFFEIC ACID] | 97 | inactive |  | 
17 | COc1cc(CC(C)C(C)Cc2ccc(O)c(OC)c2)ccc1O (stereo not drawn) [DIHYDROGUAIARETIC ACID] | 6.3 | inactive | < 20 | Activity [4]: Active
18 | CCOC(=O)/C=C/c1ccc(O)c(O)c1 [ETHYL CAFFEATE] | 23 | inactive | < 20 | Activity [4]: Active
19 | COC(=O)/C=C/c1ccc(O)c(O)c1 [METHYLCAFFEATE] | 67 | inactive |  | 
20 | CC(Cc1ccc(O)c(O)c1)C(C)Cc1ccc(O)c(O)c1 (stereo not drawn) [NORDIHYDROGUAIARETIC ACID] | 7.3 | inactive | < 20 | EC50 (Transthyretin [11]): 12.6 µM; EC50 (Transthyretin [12]): 8.5 µM; Activity [4]: Active
21 | CC(C)=CCOC(=O)/C=C/c1ccc(O)c(O)c1 [PRENYL CAFFEATE] | 21 | inactive | < 20 | 
22 | O=C(/C=C/c1ccc(O)c(O)c1)O[C@H](Cc1ccc(O)c(O)c1)C(=O)O [ROSMARINIC ACID] | 8.6 | inactive |  | 
